Experimental data: ChEMBL document CHEMBL1137420, “Design of cyclic peptides with agonist activity at melanocortin receptor-4” (Bioorg Med Chem Lett, 2006)

Tests used:
[1] = biological target: Melanocortin receptor (M1 and M4) (Homo sapiens, UniProt P32245+Q01726); assay: Selectivity for human MC4R over MC1R; assay type: functional
Melanocortin receptor 4 [2] = biological target: T1, Melanocortin receptor 4 (Homo sapiens, UniProt P32245); assay: Activity at human MC4R by cAMP accumulation in SaoS2 cells; assay type: functional, cell-based, SAOS-2
T1 sequence (P32245 whole entry): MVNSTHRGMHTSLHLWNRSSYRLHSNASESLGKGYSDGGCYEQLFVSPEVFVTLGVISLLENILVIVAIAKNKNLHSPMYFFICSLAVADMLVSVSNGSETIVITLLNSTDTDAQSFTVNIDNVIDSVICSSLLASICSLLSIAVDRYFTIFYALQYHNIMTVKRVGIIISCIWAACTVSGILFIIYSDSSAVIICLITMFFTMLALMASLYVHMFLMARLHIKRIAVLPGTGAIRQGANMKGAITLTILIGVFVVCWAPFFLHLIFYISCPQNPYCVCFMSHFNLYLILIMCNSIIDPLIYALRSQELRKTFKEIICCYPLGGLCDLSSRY

[3] = biological target: Melanocyte-stimulating hormone receptor (Homo sapiens, UniProt Q01726); assay: Activity at human MC1R by cAMP accumulation in SaoS2 cells; assay type: functional, cell-based, SAOS-2
Sequence of Melanocyte-stimulating hormone receptor (Q01726 whole entry): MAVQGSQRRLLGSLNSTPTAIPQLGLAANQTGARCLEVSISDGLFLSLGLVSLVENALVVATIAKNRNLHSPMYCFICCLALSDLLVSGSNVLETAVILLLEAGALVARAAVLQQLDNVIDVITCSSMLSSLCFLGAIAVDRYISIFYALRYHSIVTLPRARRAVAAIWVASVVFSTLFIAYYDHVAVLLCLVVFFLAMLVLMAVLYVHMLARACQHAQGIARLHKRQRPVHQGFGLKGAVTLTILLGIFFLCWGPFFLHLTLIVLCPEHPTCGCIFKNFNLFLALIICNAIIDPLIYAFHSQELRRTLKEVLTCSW

Melanocortin receptor 4 [4] = biological target: T1, Melanocortin receptor 4; assay: Displacement of [125I]NDP-alpha-MSH from human cloned MC4R expressed in HEK293 cells; assay type: cell-based
Procedure, shortened: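 Binding affinity was measured by displacement of radiolabelled [125I]NDP-alpha-MSH ([Nle4, D-Phe7]-alpha-MSH) from recombinant human MC4R expressed in HEK-293 cells.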

| Structure (SMILES) | EC50 ratio (MC1R/MC4R) [1] | EC50 (Melanocortin receptor 4 [2]) | EC50 [3] | Ki (Melanocortin receptor 4 [4]) |
| --- | --- | --- | --- | --- |
| N=C(N)NCCC[C@@H]1NC(=O)[C@H](Cc2ccccc2)NC(=O)[C@H](Cc2cnc[nH]2)NC(=O)CCCCCCCNC(=O)[C@H](Cc2c[nH]c3ccccc23)NC1=O | 0.53 | 9590 nM | 5100 nM | 4420 nM |
| N=C(N)NCCC[C@@H]1NC(=O)[C@@H](Cc2ccccc2)NC(=O)[C@H](Cc2c[nH]cn2)NC(=O)CCCCCNC(=O)[C@H](Cc2c[nH]c3ccccc23)NC1=O | 0.42 | 3120 nM | 1300 nM | 670 nM |
| N=C(N)NCCC[C@@H]1NC(=O)[C@@H](Cc2ccccc2)NC(=O)[C@H](Cc2c[nH]cn2)NC(=O)CCCCCCNC(=O)[C@H](Cc2c[nH]c3ccccc23)NC1=O | 4.3 | 15.4 nM | 67 nM | 244 nM |

More lines, in order of falling EC50 (Melanocortin receptor 4 [2]), values ahead:

| EC50 ratio (MC1R/MC4R) [1] | EC50 (Melanocortin receptor 4 [2]) | EC50 [3] | Ki (Melanocortin receptor 4 [4]) | Structure (SMILES) |
| --- | --- | --- | --- | --- |
| 0.33 | 10100 nM | 3300 nM | – | N=C(N)NCCC[C@@H]1NC(=O)[C@@H](Cc2ccccc2)NC(=O)[C@H](Cc2c[nH]cn2)NC(=O)CCCCNC(=O)[C@H](Cc2c[nH]c3ccccc23)NC1=O |
| 0.17 | 1580 nM | 270 nM | 5780 nM | NC(N)=NCCC[C@@H]1NC(=O)[C@@H](Cc2ccccc2)NC(=O)[C@H](Cc2cnc[nH]2)NC(=O)CCCNC(=O)[C@H](Cc2c[nH]c3ccccc23)NC1=O |
| 4.7 | 16.4 nM | 77.4 nM | 319 nM | NC(N)=NCCC[C@@H]1NC(=O)[C@@H](Cc2ccccc2)NC(=O)[C@H](Cc2cnc[nH]2)NC(=O)CCCCCCCNC(=O)[C@H](Cc2c[nH]c3ccccc23)NC1=O |
